Experimental data taken from ChEMBL document CHEMBL1136923, “Highly potent, orally available anti-inflammatory broad-spectrum chemokine inhibitors” (J Med Chem, 2009).

Columns and labels:
[1] = molecular target: C-C chemokine receptor type 2 (Homo sapiens) (UniProt P41597); assay: Antagonist activity at CCR2 in human THP1 cells assessed as inhibition of CCL2-induced chemotaxis at 1 nM after 2 hrs by microtiter format trans-well migration assay; assay type: functional, cell-based; details: THP-1
Outline: (§1)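 Microtiter trans-well migration assay in Gey's balanced salt solution with 1 mg/mL endotoxin-free BSA, no fetal calf serum. Migration ran 2 h at 37 °C. Compounds dissolved in DMSO and added to both top and bottom compartments, final DMSO 1%.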

[2] = tested on: Mus musculus; assay: Antiinflammatory activity in mouse assessed as inhibition of LPS-induced TNFalpha upregulation at 0.00075 mg, sc measured 2 hrs after LPS challenge; assay type: functional
Outline: (§2)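 Murine sublethal endotoxemia: LPS given intraperitoneally, serum TNF-α measured 2 h after LPS injection. Compound vehicle 0.6% DMSO plus 1% carboxymethylcellulose (final concentrations) in sterile water.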

[3] = molecular target: T1, C5a anaphylatoxin chemotactic receptor 1 (Homo sapiens) (UniProt P21730); assay: Antagonist activity at C5a receptor in human PMNC assessed as inhibition of C5a-induced chemotaxis after 2 hrs by microtiter format trans-well migration assay; assay type: functional; outline: as §1
T1 sequence (whole entry): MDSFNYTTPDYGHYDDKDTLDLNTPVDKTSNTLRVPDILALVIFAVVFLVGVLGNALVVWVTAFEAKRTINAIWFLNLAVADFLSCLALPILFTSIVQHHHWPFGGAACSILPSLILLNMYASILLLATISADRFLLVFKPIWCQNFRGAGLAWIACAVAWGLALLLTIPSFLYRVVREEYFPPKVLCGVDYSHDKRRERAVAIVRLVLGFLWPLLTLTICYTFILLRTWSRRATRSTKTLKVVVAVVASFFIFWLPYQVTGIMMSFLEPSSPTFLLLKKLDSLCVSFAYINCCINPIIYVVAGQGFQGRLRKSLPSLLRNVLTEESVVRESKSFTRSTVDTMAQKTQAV

[4] = molecular target: T1, C5a anaphylatoxin chemotactic receptor 1 (Homo sapiens); assay: Antagonist activity at C5a receptor in human PMNC assessed as inhibition of C5a-induced chemotaxis at 1 nM after 2 hrs by microtiter format trans-well migration assay; assay type: functional; outline: as §1
[5] = tested on: THP-1; assay: Endogenous chemoattractant activity at human THP1 cells assessed as cell migration at 10 uM after 2 hrs by microtiter format trans-well migration assay; assay type: functional
[6] = molecular target: T2, C-C chemokine receptor type 1 (Homo sapiens) (UniProt P32246); assay: Antagonist activity at CCR1 in human THP1 cells assessed as inhibition of CCL3-induced chemotaxis at 1 nM after 2 hrs by microtiter format trans-well migration assay; assay type: functional, cell-based; details: THP-1; outline: as §1
T2 sequence (whole entry): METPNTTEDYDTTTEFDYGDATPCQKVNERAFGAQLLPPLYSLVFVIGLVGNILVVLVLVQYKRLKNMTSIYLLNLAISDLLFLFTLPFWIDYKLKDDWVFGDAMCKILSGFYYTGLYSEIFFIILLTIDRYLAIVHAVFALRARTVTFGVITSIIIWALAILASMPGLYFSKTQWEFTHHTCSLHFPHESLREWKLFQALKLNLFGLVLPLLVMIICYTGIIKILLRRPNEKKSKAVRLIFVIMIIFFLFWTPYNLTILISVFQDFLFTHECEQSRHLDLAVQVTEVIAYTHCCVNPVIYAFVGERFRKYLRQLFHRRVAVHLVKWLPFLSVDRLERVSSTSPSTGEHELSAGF

[7] = tested on: Mus musculus; assay: Antiinflammatory activity in mouse assessed as inhibition of LPS-induced TNFalpha upregulation at 0.000225 mg, sc measured 2 hrs after LPS challenge; assay type: functional; outline: as §2
[8] = tested on: Mus musculus; assay: Antiinflammatory activity in mouse assessed as inhibition of LPS-induced TNFalpha upregulation at 0.025 ug, sc measured 2 hrs after LPS challenge; assay type: functional
Outline: (§3)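 Murine sublethal endotoxemia: LPS given intraperitoneally, with serum TNF-α measured 2 h after the LPS injection as the end point. Compound was given subcutaneously or orally. Vehicle was 0.6% DMSO and 1% carboxymethylcellulose (final concentrations) in sterile water. Effect is reported as % relative to control.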

[9] = tested on: Mus musculus; assay: Antiinflammatory activity in mouse assessed as inhibition of LPS-induced TNFalpha upregulation at 0.0075 ug, sc measured 2 hrs after LPS challenge; assay type: functional; outline: as §3
[10] = tested on: Mus musculus; assay: Antiinflammatory activity in sc dosed mouse assessed as inhibition of LPS-induced TNFalpha upregulation measured 2 hrs after LPS challenge; assay type: functional
[11] = molecular target: T1, C5a anaphylatoxin chemotactic receptor 1 (Homo sapiens); assay: Antagonist activity at C5a receptor in human PMNC assessed as inhibition of C5a-induced chemotaxis at 1000 nM after 2 hrs by microtiter format trans-well migration assay; assay type: functional; outline: as §1
[12] = molecular target: C-C chemokine receptor type 2 (Homo sapiens) (UniProt P41597); assay: Antagonist activity at CCR2 in human THP1 cells assessed as inhibition of CCL2-induced chemotaxis at 1000 nM after 2 hrs by microtiter format trans-well migration assay; assay type: functional, cell-based; details: THP-1; outline: as §1
[13] = molecular target: C-C chemokine receptor type 5 (Homo sapiens) (UniProt P51681); assay: Antagonist activity at CCR5 in human THP1 cells assessed as inhibition of CCL5-induced chemotaxis at 0.1 nM after 2 hrs by microtiter format trans-well migration assay; assay type: functional, cell-based; details: THP-1; outline: as §1
[14] = molecular target: T2, C-C chemokine receptor type 1 (Homo sapiens); assay: Antagonist activity at CCR1 in human THP1 cells assessed as inhibition of CCL3-induced chemotaxis at 10 nM after 2 hrs by microtiter format trans-well migration assay; assay type: functional, cell-based; details: THP-1; outline: as §1
[15] = molecular target: C-X-C chemokine receptor type 4 (Homo sapiens) (UniProt P61073); assay: Antagonist activity at CXCR4 in human THP1 cells assessed as inhibition of CXCL12-induced chemotaxis at 10 nM after 2 hrs by microtiter format trans-well migration assay; assay type: functional, cell-based; details: THP-1; outline: as §1
[16] = molecular target: C-C chemokine receptor type 5 (Homo sapiens) (UniProt P51681); assay: Antagonist activity at CCR5 in human THP1 cells assessed as inhibition of CCL5-induced chemotaxis after 2 hrs by microtiter format trans-well migration assay; assay type: functional, cell-based; details: THP-1; outline: as §1

C-C chemokine receptor type 2 (Homo sapiens), sequence (P41597 whole entry, looked up): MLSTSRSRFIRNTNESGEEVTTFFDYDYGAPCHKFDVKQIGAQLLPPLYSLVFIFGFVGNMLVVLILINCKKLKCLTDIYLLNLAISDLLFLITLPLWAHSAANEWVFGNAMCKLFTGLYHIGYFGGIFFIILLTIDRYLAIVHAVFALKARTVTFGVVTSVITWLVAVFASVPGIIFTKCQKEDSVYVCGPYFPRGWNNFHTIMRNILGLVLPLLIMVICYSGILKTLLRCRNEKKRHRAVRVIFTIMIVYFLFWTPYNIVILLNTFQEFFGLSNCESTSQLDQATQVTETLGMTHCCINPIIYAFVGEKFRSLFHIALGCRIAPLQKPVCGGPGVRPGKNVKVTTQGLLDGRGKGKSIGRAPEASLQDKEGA
C-C chemokine receptor type 5 (Homo sapiens), sequence (P51681 whole entry, looked up): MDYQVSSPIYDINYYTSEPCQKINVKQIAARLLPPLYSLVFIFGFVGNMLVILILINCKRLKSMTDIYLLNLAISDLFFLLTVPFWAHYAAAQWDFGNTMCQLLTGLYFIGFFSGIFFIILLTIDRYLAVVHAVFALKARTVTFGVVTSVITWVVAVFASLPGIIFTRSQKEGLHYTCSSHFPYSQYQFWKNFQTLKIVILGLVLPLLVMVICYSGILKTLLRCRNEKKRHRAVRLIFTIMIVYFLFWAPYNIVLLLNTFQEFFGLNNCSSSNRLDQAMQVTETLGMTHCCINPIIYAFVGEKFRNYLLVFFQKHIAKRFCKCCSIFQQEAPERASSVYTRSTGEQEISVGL
C-X-C chemokine receptor type 4 (Homo sapiens), sequence (P61073 whole entry): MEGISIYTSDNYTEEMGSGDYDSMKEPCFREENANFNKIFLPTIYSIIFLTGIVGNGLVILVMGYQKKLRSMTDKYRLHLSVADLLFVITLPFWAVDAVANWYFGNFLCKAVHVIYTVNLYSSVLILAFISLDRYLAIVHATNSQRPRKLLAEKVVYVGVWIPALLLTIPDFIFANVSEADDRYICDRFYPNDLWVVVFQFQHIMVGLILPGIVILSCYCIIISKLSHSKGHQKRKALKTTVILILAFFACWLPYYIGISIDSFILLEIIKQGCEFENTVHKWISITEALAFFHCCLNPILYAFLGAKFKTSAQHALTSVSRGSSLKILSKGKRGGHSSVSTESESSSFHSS

## CCCCCCCCCCC(C)(C)C(=O)N[C@H]1CCCCNC1=O
[1]
  inhibition: 81%
[2]
  inhibition (INH): 57%
[3]
  ED50: > 1000 nM
[4]
  inhibition: 17.5%
[5]
  Activity: 2540%
[6]
  inhibition: 92.5%
[7]
  inhibition (INH): 68%
[8]
  inhibition (INH): 67%
[9]
  inhibition (INH): 54%
[10]
  ED50: 0.15 µg/kg
[11]
  inhibition: 26%
[12]
  inhibition: 97%
[13]
  inhibition: 16.5%
[14]
  inhibition: 98%
[15]
  inhibition: 107%
[16]
  ED50: 0.9 nM
